Consider 1 compound from paper PMC5325675 (Molecular cell, 2017).

What is called Kd is a measure of binding affinity in units of concentration. A higher Kd goes with lower affinity.

Residue numbers refer to the chain shown, from its start.

One test concerns the target T1, PTP1BΔ7 (Homo sapiens, UniProt P18031).
T1 sequence (P18031 1-284): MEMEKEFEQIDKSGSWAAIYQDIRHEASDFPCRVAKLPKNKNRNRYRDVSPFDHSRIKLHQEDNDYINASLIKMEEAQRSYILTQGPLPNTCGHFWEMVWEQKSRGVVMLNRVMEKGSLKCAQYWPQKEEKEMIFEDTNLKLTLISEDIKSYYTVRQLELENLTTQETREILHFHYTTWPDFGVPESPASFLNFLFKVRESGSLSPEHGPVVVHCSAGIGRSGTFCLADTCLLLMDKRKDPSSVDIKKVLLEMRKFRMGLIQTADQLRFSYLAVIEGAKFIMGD
The test can be described thus: pNPP activity assay with TCS401. It counts as biochemical. An outline of the steps:
(§1)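 Freshly prepared enzyme (0.15 µM) in 50 mM HEPES pH 7.5, 150 mM NaCl, 0.5 mM TCEP was run with pNPP (0-6000 µM), with or without test compound at 100 or 300 µM (0.4 or 1.2% DMSO). Reactions ran 30 min at 30°C, were stopped with 0.5 M NaOH and read at 405 nm, minus no-enzyme blanks. Km came from Michaelis-Menten fits and Ki from Km,obs = Km(1+[I]/Ki). Duplicates, repeated 3-6 times.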

In a further test the target is T2, PTP1BT178A (Homo sapiens, UniProt P18031, T178A).
T2 sequence (P18031 1-301 T178A): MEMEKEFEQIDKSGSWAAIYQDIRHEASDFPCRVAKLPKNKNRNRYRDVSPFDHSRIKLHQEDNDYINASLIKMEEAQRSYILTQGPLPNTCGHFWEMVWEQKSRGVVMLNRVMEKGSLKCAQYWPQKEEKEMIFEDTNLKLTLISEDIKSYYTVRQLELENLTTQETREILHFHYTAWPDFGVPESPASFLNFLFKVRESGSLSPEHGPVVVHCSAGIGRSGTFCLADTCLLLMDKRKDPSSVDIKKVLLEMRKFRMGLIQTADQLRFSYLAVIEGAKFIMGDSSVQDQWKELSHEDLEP
The test can be described thus: Fluorescence affinity measurement, PTP1BT178A. Particulars: binding to PTP1BT178A. An outline of the steps: (§2)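 Human PTP1B catalytic domain (residues 1-301; Δ7 is 1-284) was expressed in E. coli BL21(DE3) RIL and the His-tag removed with TEV. Protein at 2.5 µM in 50 mM HEPES pH 7.5, 150 mM NaCl, 0.5 mM TCEP was titrated with test compound (0-140 µM), with a DMSO-only control. Fluorescence was read at excitation 280 nm, emission 300-550 nm. KD came from a quadratic single-site fit; triplicate.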

A further test deals with T3, PTP1BL192A (Homo sapiens, UniProt P18031, L192A).
T3 sequence (P18031 1-301 L192A): T2 sequence (P18031 1-301 T178A) with A178T, L192A
The test can be described thus: Fluorescence affinity measurement, PTP1BL192A. To be noted: binding to PTP1BL192A. An outline of the steps:
as §2

Another test concerns the target T4, PTP1BYAYA (Y152AY153A) (Homo sapiens, UniProt P18031, Y152A/Y153A).
T4 sequence (P18031 1-301 Y152A/Y153A): T2 sequence (P18031 1-301 T178A) with Y152A, Y153A, A178T
Briefly: Fluorescence affinity measurement, PTP1BYAYA. To be noted: binding to PTP1BYAYA. An outline of the steps: as §2

The target of another test is T5, PTP1BYAYA (Homo sapiens, UniProt P18031, Y152A/Y153A).
T5 sequence (P18031 1-301 Y152A/Y153A): T2 sequence (P18031 1-301 T178A) with Y152A, Y153A, A178T
Briefly: pNPP activity assay with TCS401. It counts as biochemical. An outline of the steps:
as §1

In another test the target is T6, PTP1BΔ7 (residues 1-284) (Homo sapiens, UniProt P18031).
T6 sequence (P18031 1-284): T1 sequence (P18031 1-284)
Briefly: Fluorescence affinity measurement, PTP1BΔ7. Particulars: binding to PTP1BΔ7. Summed up: as §2

The target in test [1] is T7, PTP1BN193A (Homo sapiens, UniProt P18031, N193A).
T7 sequence (P18031 1-301 N193A): T2 sequence (P18031 1-301 T178A) with A178T, N193A
The test can be described thus: Fluorescence affinity measurement, PTP1BN193A. Particulars: binding to PTP1BN193A. Summed up:
as §2

A further test addresses T8, PTP1B (residues 1-301) (Homo sapiens, UniProt P18031).
T8 sequence (P18031 1-301): T2 sequence (P18031 1-301 T178A) with A178T
The test can be described thus: Fluorescence affinity measurement of inhibitor binding to PTP1B. Particulars: binding to PTP1B (wt, 1-301); Table S1.

Another test addresses T9, PTP1BP185G (Homo sapiens, UniProt P18031, P185G).
T9 sequence (P18031 1-301 P185G): T2 sequence (P18031 1-301 T178A) with A178T, P185G
The test can be described thus: Fluorescence affinity measurement, PTP1BP185G. To be noted: binding to PTP1BP185G (catalytically dead variant). An outline of the steps: as §2

Test [2] has as its target T7, PTP1BN193A. The test can be described thus: pNPP activity assay with TCS401. It counts as biochemical. An outline of the steps:
as §1

Regarding `O=C(O)C(=O)Nc1sc2c(c1C(=O)O)CCNC2` [TCS401], the “Ki (competition between substrate and TCS401) compared with PTP1B” value on PTP1BΔ7, at PTP1BYAYA and on PTP1BN193A [2] was “higher Ki values” each time. Further, the dissociation constant (Kd) at PTP1BT178A was 45 ± 3.5 µM; on PTP1BL192A it was 39 ± 6 µM; on PTP1BYAYA (Y152AY153A), 26 ± 3 µM; on PTP1BΔ7 (residues 1-284), 33 ± 6 µM; at PTP1BN193A [1] it was 37 ± 4 µM; at PTP1B (residues 1-301) it was ~26 µM. Also, binding on PTP1BP185G was characterised by a dissociation constant (Kd) of 20 ± 0.6 µM.
